Assay [1] addresses T1, Adrenergic receptor alpha-1 (Rattus norvegicus) (UniProt P15823+P23944+P43140). Kind of assay: Agonism at Alpha-1 adrenoceptor determined in rat anococcygeus preparation; Inactive. The class given is functional. A digest of the protocol:
(§1)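 Isolated tissue agonist test, potency compared directly with the standard in the same experiment. Standard dose-response curves were run before and after the test compound's curve. Rat anococcygeus (male Sprague-Dawley, 200-250 g; Krebs, 30 °C, 95% O2/5% CO2) was compared with phenylephrine. Field-stimulated mouse vas deferens (0.1 Hz, Mg-free Krebs, 30 °C) was compared with clonidine.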

In assay [2] the target is T1, Adrenergic receptor alpha-1 (Rattus norvegicus). Kind of assay: In vitro inhibition of the contractile effect of phenylephrine on the isolated rat anococcygeus; potency relative to idazoxan. It is filed as functional.
Assay [3] concerns the target T2, Alpha-2 adrenergic receptor (Mus musculus) (UniProt P30545+Q01338+Q01337). The experiment in a line: Ability to antagonize the inhibitory effect of clonidine on the mouse vas deferens is the presynaptic alpha-2 adrenergic receptor antagonist potency relative to idazoxan = 1. The class given is functional, tissue-based. A digest of the protocol: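 Male adult mouse vasa deferentia (MFI >30 g), 0.5 g initial tension, Mg-free Krebs, 30 °C, 95% O2/5% CO2. Field stimulation at 0.1 Hz, 3-ms pulses, 100-140 V set to give ~100-mg twitch, recorded isometrically.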

The target of assay [4] is T2, Alpha-2 adrenergic receptor (Mus musculus). The experiment in a line: Presynaptic alpha-2 adrenergic receptor from mouse vas deferens agonistic activity relative to clonidine = 1. It is filed as functional, tissue-based. An outline of the steps:
as §1

Assay [5] can be described thus: Selectivity between pre- and post-synaptic sites of action. It is filed as functional.
Assay [6] addresses T1, Adrenergic receptor alpha-1 (Rattus norvegicus). Kind of assay: Agonism in vitro at Alpha-1 adrenoceptor determined in rat anococcygeus preparation. The class given is functional. A digest of the protocol:
as §1

Assay [7] has the same target. The experiment in a line: In vitro inhibition of the contractile effect of phenylephrine on the isolated rat anococcygeus; potency relative to idazoxan; Inactive. The class given is functional.
For assay [8], the target named is T2, Alpha-2 adrenergic receptor (Mus musculus). Kind of assay: Presynaptic alpha-2 adrenergic receptor agonistic activity in mouse vas deferens relative to clonidine. The class given is functional, tissue-based. An outline of the steps:
as §1

In assay [9] the target is T3, Alpha-2 adrenergic receptor (Mus musculus, UniProt P30545+Q01338+Q01337).
T3 sequence (P30545 whole entry): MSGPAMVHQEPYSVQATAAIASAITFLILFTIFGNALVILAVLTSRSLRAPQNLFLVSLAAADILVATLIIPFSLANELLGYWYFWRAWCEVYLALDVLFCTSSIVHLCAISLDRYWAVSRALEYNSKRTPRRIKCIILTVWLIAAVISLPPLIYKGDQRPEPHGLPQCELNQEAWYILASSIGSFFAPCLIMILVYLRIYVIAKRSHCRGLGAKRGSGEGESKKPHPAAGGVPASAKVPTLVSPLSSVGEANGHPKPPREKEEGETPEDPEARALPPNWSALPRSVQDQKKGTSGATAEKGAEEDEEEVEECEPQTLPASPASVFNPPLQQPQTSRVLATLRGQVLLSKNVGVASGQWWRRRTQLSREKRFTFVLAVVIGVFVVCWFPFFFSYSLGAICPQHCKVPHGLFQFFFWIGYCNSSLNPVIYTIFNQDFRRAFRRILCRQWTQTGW
T3 sequence (Q01338 whole entry): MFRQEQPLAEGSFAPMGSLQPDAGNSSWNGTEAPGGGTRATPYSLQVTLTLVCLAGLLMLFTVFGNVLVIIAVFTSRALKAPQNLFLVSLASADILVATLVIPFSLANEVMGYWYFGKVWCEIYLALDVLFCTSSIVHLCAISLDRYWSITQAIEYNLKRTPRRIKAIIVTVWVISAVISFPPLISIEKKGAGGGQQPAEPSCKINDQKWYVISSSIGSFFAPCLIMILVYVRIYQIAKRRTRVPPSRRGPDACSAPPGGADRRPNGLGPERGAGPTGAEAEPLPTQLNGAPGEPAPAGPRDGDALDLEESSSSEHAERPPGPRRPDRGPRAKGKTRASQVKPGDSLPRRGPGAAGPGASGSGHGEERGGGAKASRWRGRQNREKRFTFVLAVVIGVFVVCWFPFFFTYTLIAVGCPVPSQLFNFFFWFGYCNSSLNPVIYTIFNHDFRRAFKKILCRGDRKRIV
T3 sequence (Q01337 whole entry): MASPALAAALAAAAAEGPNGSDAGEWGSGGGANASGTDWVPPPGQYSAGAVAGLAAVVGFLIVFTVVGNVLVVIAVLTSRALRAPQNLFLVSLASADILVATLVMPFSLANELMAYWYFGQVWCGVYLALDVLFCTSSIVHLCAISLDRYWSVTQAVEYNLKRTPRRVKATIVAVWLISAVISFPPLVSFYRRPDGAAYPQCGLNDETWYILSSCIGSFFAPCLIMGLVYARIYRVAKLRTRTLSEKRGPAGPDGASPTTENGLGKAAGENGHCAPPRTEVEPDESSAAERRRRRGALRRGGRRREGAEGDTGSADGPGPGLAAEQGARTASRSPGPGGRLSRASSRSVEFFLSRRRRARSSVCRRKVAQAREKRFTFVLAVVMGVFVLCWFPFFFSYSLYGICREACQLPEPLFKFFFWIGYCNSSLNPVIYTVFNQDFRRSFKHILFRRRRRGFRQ
Kind of assay: Alpha-2 adrenergic receptor […] in mouse vas deferens relative to clonidine. It is filed as functional, tissue-based. A digest of the protocol:
as §1

Active and inactive are the calls of the source. No cut-off for these calls is given here.

For the compound `Cc1cc2c(cc1C)OC(C1=NCCN1)C2` (stereo unspecified), the Agonist potency result in [1] and in assay [4] was “inactive” in each case. In addition, the results for the Antagonist potency in assay [2] and in assay [3] were 0.9 and 0.7, respectively. For the same compound, the Ratio in assay [5] is 0.8.

Turning to `Cc1cc(C)c2c(c1)CC(C1=NCCN1)O2` (stereo unspecified), the Antagonist potency in assay [3] came to 0.3. The Agonist potency entry in [4] was “inactive”. Further, in assay [6], the Agonist potency stood at 0.03. In addition, the Antagonist potency result in assay [7] was “inactive”.

On to `Fc1ccc2c(c1)CC(C1=NCCN1)O2` (stereo unspecified), for which the Agonist potency entry in [1] and in assay [4] was “inactive” in each case. The values for the Antagonist potency in assay [2] and in assay [3] were 5.6 and 1.07, respectively. The Ratio in assay [5] was 0.2.

Turning to `c1ccc(CCC2(C3=NCCN3)Cc3ccccc3O2)cc1` (stereo unspecified), the Agonist potency entry in [1] and in assay [4] was “inactive” in each case. Moreover, the Antagonist potency in [2] and in assay [3] was 0.07 each time. In addition, in [5], the Ratio came to 1.

For `Clc1cc(Cl)c2c(c1)CC(C1=NCCN1)O2` (stereo unspecified), the Antagonist potency in assay [3] was determined as 0.06. Besides, the Agonist potency was less than 0.0001 in [8] and 0.14 in assay [6]. Also, in assay [7], the Antagonist potency result is “inactive”.

Consider `Cc1ccc(C)c2c1CC(C1=NCCN1)O2` (stereo unspecified), for which the Antagonist potency in [3] turned out to be 0.03. Besides, the values for the Agonist potency in assay [8] and in [6] were 0.14 and 0.5, respectively. Besides, the Antagonist potency result in assay [7] was “inactive”.

On to `Cc1ccc2c(c1)OC(C1=NCCN1)C2` (stereo unspecified), for which the Agonist potency result in [1] and in assay [4] was “inactive” in each case. Also, the Antagonist potency in [2] worked out at 2.25; in [3], 0.46. Also, in [5], the Ratio amounted to 0.2.

For the compound `Cc1ccc2c(c1)CC(C1=NCCN1)O2` (stereo unspecified), the Agonist potency entry in assay [1] and in assay [4] was “inactive” each time. Besides, the Antagonist potency in assay [2] was found to be 2.25; in assay [3], 1. Also, the Ratio in [5] came to 0.44.

Consider `c1ccc2c(c1)CCC(C1=NCCN1)O2` (stereo unspecified), for which the Agonist potency result in assay [1] and in [4] was “inactive” throughout. For the same compound, the Antagonist potency in assay [2] turned out to be 1; in assay [3] it was 0.01. For the same compound, in assay [5], the Ratio worked out at 0.01.

As for `c1ccc2c(c1)OC(C1=NCCN1)O2`, the Antagonist potency in assay [3] is 0.001. In [4], the Agonist potency result is “inactive”. The compound further yielded an Agonist potency in assay [6] of 0.005. In addition, the Antagonist potency result in assay [7] is “inactive”.

In the case of `Brc1ccc2c(c1)CC(C1=NCCN1)O2` (stereo unspecified), the Antagonist potency in [3] was determined as 0.2. Moreover, the Agonist potency in assay [8] is less than 0.001; in assay [6] it was 0.026. In addition, the Antagonist potency result in [7] is “inactive”.

In [3], `Cc1cccc2c1CC(C1=NCCN1)O2` (stereo unspecified) came in with an Antagonist potency of 0.1. Moreover, the values for the Agonist potency in assay [8] and in [6] were 0.2 and 1.3, respectively. Further, in assay [7], the Antagonist potency entry is “inactive”.

As for `CC1c2ccccc2OC1C1=NCCN1` (stereo unspecified), the Agonist potency entry in [1] and in [4] was “inactive” throughout. In addition, the Antagonist potency in [2] amounted to 0.1; in assay [3] it was 0.03. Also, the Ratio in [5] came to 0.3.

As to `Oc1ccc2c(c1)CC(C1=NCCN1)O2` (stereo unspecified), in assay [3], the Antagonist potency came to 0.02. Besides, the Agonist potency worked out at 0.02 in [8] and 0.25 in assay [6]. Further, in assay [7], the Antagonist potency result was “inactive”.

Regarding `CC1(C2=NCCN2)Oc2ccccc2O1`, the Antagonist potency is 0.01 in [2] and 0.001 in [3]. In assay [4], the Agonist potency result was “inactive”. The Agonist potency in assay [6] was found to be 0.05. Further, the Ratio in assay [5] came out at 0.1.

For `c1ccc2c(c1)CC(C1=NCCN1)CO2` (stereo unspecified), the Agonist potency result in assay [1] and in assay [4] was “inactive” each time. Further, the Antagonist potency in [2] was 1; in assay [3] it was 0.01. The Ratio in [5] came to 0.01.

With `CC(=O)c1ccc2c(c1)CC(C1=NCCN1)O2` (stereo unspecified), the Antagonist potency in assay [3] was 0.003. In assay [4], the Agonist potency entry is “inactive”. In [6], this compound displayed an Agonist potency of 0.02. Also, in [7], the Antagonist potency entry is “inactive”.

Turning to `c1ccc2sc(C3=NCCN3)cc2c1`, the Agonist potency entry in [1] and in assay [4] was “inactive” each time. Besides, the Antagonist potency in [2] was found to be 0.05; in [3], 0.001. Further, in [5], the Ratio is 0.02.

Consider `COc1ccc2c(c1)OC(C1=NCCN1)C2` (stereo unspecified), for which the Agonist potency result in assay [1] and in assay [4] was “inactive” throughout. Besides, the results for the Antagonist potency in [2] and in assay [3] were 0.35 and 0.07, respectively. For the same compound, the Ratio in assay [5] came to 0.2.

In assay [3], `c1ccc2oc(C3=NCCN3)cc2c1` gave an Antagonist potency of 0.01. Moreover, the Agonist potency in [8] is less than 0.0003; in assay [6], less than 0.001.

Regarding `Cc1cccc2c1OC(C1=NCCN1)C2.Cl` (stereo unspecified), the Agonist potency entry in assay [1] and in assay [4] was “inactive” in each case. Further, the Antagonist potency in [2] is 0.67; in [3], 1.6. The same compound displayed a pA2 in assay [9] of 8.22. Moreover, the Ratio in assay [5] is 2.4.

As to `Cl.Clc1cccc2c1OC(C1=NCCN1)C2` (stereo unspecified), the Agonist potency result in assay [1] and in assay [4] was “inactive” each time. For the same compound, the Antagonist potency in assay [2] worked out at 1; in assay [3] it was 0.64. The compound further gave a pA2 in assay [9] of 7.64. Moreover, in assay [5], the Ratio worked out at 0.64.

As to `Oc1cccc2c1OC(C1=NCCN1)C2` (stereo unspecified), in assay [3], the Antagonist potency was found to be 0.04. For the same compound, in assay [4], the Agonist potency entry is “inactive”. In assay [6], this compound returned an Agonist potency of 0.24. In addition, in assay [7], the Antagonist potency result was “inactive”.

On to `COc1cccc2c1OC(C1=NCCN1)C2` (stereo unspecified), for which the Antagonist potency in [3] is 0.07. In addition, in [4], the Agonist potency entry is “inactive”. Moreover, the Agonist potency in assay [6] stood at 0.3. The Antagonist potency result in assay [7] was “inactive”.

`c1ccc2c(c1)OCCC(C1=NCCN1)O2` (stereo unspecified) showed an Antagonist potency in [3] of 0.04. Besides, the Agonist potency entry in assay [4] is “inactive”. This compound came in with an Agonist potency in assay [6] of less than 0.0005. Moreover, the Antagonist potency entry in [7] was “inactive”.

`Clc1cccc2c1CC(C1=NCCN1)O2` (stereo unspecified) had an Antagonist potency in [3] of 2. In [4], the Agonist potency entry was “inactive”. For the same compound, in assay [6], the Agonist potency turned out to be 1. Moreover, the Antagonist potency entry in [7] is “inactive”.

Consider `c1ccc2c(c1)CC(C1=NCCN1)S2` (stereo unspecified), for which the Agonist potency result in assay [1] is “inactive”. Besides, the values for the Antagonist potency in assay [2] and in assay [3] were 0.69 and 0.1, respectively. This compound also showed an Agonist potency in assay [8] of 0.001. Further, in assay [5], the Ratio was found to be 0.14.

Consider `Clc1ccc2c(c1Cl)OC(C1=NCCN1)C2` (stereo unspecified), for which, in [3], the Antagonist potency is 0.12. For the same compound, the values for the Agonist potency in [8] and in [6] were 0.03 and 0.001, respectively. Further, the Antagonist potency result in [7] is “inactive”.

As for `Oc1ccc2c(c1)OC(C1=NCCN1)C2` (stereo unspecified), the Antagonist potency in [3] is 0.04. Also, the Agonist potency was 0.02 in [8] and 1.5 in assay [6]. The Antagonist potency result in assay [7] was “inactive”.

For orientation: pA2 means the negative logarithm of the molar antagonist concentration that doubles the agonist concentration needed for the same response. Low values mean a weaker antagonist, high ones a more potent antagonist.

The values above are taken from ChEMBL document CHEMBL1122643, “Alpha-adrenoreceptor reagents. 2. Effects of modification of the 1,4-benzodioxan ring system on alpha-adrenoreceptor activity” (J Med Chem, 1984).
